Laboratory results from ChEMBL document CHEMBL3526105, “Cytochrome P450-mediated oxidative metabolism of abused synthetic cannabinoids found in K2/Spice: identification of novel cannabinoid receptor ligands” (Drug Metab Dispos, 2012).
Calls of active or inactive are those of the source. No cut-off for these calls is given here.

Experiments:
[1] = biological target: Cannabinoid receptor 1 (Mus musculus) (UniProt P47746); test: Activation of CB1 receptor in B6SJL mouse brain membrane assessed as [35S]-GTPgammaS binding at 10 uM after 30 mins by liquid scintillation spectrophotometric analysis in presence of O-2050; assay type: functional, cell membranes
Chain of Cannabinoid receptor 1 (Mus musculus) (P47746 whole entry): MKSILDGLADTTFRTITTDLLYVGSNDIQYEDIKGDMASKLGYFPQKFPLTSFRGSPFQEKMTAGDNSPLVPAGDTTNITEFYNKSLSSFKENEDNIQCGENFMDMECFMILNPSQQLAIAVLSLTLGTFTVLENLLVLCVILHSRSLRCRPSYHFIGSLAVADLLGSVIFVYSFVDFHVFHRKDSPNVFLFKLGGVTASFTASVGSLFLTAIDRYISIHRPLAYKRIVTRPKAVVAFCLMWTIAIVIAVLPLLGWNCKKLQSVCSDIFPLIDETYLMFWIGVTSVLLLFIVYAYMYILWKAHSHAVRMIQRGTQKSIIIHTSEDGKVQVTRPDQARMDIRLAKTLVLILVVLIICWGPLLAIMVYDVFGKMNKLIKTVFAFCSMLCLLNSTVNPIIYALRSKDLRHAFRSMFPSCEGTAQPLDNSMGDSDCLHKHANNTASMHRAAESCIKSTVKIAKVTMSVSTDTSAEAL

[2] = biological target: Cannabinoid receptor 1 (Mus musculus) (UniProt P47746); test: Activation of CB1 receptor in B6SJL mouse brain membrane assessed as [35S]-GTPgammaS binding at 10 uM after 30 mins by liquid scintillation spectrophotometric analysis; assay type: functional, cell membranes
Procedure, shortened: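 Mouse brain membrane homogenate (25 μg; whole B6SJL brains, pooled, Dounce-homogenised, spun 40,000g three times). Incubated with […], 0.1 nM [35S]GTPγS in 20 mM HEPES, 10 mM MgCl2, 100 mM NaCl, 20 U/l adenosine deaminase, 0.05% BSA, 30 min at 30°C, triplicate. Nonspecific binding with 10 μM unlabelled GTPγS. Stopped by GF/B filtration; filters counted by scintillation.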

Cytochrome P450 2C19 [3] = biological target: T1, Cytochrome P450 2C19 (Homo sapiens, UniProt P33261); test: Drug metabolism assessed as intrinsic clearance for human recombinant CYP2C19-mediated compound formation per nmol protein treated with JWH-018 at 10 uM after 90 mins; assay type: ADME; conditions: recombinant enzyme, 1.5 h
T1 sequence (P33261 whole entry): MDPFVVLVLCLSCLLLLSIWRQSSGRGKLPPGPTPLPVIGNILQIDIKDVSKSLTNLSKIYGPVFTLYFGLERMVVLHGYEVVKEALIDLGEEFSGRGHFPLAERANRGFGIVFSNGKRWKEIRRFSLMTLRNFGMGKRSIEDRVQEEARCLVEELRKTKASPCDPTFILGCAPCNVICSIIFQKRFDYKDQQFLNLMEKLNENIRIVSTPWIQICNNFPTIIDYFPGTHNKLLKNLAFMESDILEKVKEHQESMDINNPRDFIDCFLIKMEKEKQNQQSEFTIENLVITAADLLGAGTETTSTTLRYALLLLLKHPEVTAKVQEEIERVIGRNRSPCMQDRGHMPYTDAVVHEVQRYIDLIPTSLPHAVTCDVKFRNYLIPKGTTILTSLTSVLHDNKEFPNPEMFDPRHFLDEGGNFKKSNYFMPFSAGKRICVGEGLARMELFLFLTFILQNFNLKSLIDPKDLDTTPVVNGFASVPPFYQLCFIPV

Cytochrome P450 2C19 [4] = biological target: T1, Cytochrome P450 2C19; test: Drug metabolism assessed as intrinsic clearance for human recombinant CYP2C19-mediated compound formation per nmol protein treated with AM2201 at 10 uM after 90 mins; assay type: ADME; conditions: recombinant enzyme, 1.5 h
[5] = Drug level in human urine treated with JWH-018 by LC-MS/MS analysis; assay type: ADME, tissue-based
Procedure, shortened: (§1)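 Urine from suspected users (40 μl) incubated with or without β-glucuronidase (1.6 U/μl final) in 0.1 M sodium acetate pH 5.0, 60 min at 37°C with shaking. Analysed by positive-ESI LC-MS/MS against standards matrix-matched in blank pooled human urine, with confirmation by enhanced product ion spectra.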

Cannabinoid receptor 1 = Cannabinoid receptor 1 (Mus musculus, UniProt P47746); test: Displacement of [3H]CP-55,940 from CB1 receptor in B6SJL mouse brain membrane after 90 mins by liquid scintillation spectrophotometric analysis; assay type: cell membranes
Chain of Cannabinoid receptor 1 (P47746 whole entry): as the sequence (P47746 whole entry) above
Procedure, shortened: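 B6SJL mouse brain membranes (50 μg) with 0.2 nM [3H]CP-55,940 and competitor at 0.1 nM–10 μM. Buffer 5 mM MgCl2, 50 mM Tris, 0.05% BSA; 90 min at room temperature, triplicate. Nonspecific binding set with 10 μM WIN-55,212-2. Filtered on GF/B, washed with Tris/BSA, counted by scintillation. Specific binding given as % of vehicle.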

Cytochrome P450 1A2 [6] = biological target: T2, Cytochrome P450 1A2 (Homo sapiens, UniProt P05177); test: Drug metabolism assessed as intrinsic clearance for human recombinant CYP1A2-mediated compound formation per nmol protein treated with AM2201 at 10 uM after 90 mins; assay type: ADME; conditions: recombinant enzyme, 1.5 h
T2 sequence (P05177 whole entry): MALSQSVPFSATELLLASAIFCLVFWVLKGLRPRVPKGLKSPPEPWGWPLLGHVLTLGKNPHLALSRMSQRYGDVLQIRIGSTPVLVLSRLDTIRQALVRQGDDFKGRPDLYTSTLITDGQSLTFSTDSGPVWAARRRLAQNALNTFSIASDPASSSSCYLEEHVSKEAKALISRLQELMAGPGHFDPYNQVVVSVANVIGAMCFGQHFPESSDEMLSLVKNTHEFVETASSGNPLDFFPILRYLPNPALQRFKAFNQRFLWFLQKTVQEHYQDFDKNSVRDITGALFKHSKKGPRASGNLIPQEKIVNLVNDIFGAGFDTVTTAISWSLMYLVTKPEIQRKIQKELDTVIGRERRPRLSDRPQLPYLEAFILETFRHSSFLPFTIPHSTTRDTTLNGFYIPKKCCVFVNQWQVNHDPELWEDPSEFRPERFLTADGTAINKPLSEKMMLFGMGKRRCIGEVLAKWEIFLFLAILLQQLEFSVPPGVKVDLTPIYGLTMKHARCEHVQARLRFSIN

Cytochrome P450 2D6 [7] = biological target: T3, Cytochrome P450 2D6 (Homo sapiens, UniProt P10635); test: Drug metabolism assessed as intrinsic clearance for human recombinant CYP2D6-mediated compound formation per nmol protein treated with AM2201 at 10 uM after 90 mins; assay type: ADME; conditions: recombinant enzyme, 1.5 h
T3 sequence (P10635 whole entry): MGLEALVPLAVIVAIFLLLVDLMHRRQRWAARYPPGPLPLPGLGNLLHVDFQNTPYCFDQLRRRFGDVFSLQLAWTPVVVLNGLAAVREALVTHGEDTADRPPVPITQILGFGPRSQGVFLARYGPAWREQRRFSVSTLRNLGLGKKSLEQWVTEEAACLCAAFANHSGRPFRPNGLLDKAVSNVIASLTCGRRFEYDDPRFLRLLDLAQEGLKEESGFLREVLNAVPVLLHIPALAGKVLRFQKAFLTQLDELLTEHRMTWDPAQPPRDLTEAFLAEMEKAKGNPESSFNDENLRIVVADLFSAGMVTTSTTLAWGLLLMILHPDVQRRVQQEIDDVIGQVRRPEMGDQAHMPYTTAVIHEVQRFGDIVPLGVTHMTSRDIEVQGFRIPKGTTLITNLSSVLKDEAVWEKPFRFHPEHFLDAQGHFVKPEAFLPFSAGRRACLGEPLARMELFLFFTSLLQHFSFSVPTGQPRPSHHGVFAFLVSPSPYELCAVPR

Cytochrome P450 2C9 [8] = biological target: T4, Cytochrome P450 2C9 (Homo sapiens, UniProt P11712); test: Drug metabolism assessed as intrinsic clearance for human recombinant CYP2C9-mediated compound formation per nmol protein treated with AM2201 at 10 uM after 90 mins; assay type: ADME; conditions: recombinant enzyme, 1.5 h
T4 sequence (P11712 whole entry): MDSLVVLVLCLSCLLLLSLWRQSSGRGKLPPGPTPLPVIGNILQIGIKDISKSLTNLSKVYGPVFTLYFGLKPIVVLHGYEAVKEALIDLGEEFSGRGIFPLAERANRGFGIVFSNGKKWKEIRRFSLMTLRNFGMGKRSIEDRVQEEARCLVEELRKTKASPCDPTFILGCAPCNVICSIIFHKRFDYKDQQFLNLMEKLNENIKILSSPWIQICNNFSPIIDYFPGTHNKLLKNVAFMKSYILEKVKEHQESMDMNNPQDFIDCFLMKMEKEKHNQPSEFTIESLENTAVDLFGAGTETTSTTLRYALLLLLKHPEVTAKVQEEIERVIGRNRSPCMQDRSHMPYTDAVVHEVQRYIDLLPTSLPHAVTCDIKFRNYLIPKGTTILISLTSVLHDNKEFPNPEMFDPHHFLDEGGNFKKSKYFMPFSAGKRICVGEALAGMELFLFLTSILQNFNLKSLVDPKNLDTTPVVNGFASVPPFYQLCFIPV

Liver microsome [9] = test: Drug metabolism in human liver microsomes assessed as intrinsic clearance per mg protein treated with JWH-018; assay type: ADME
Cytochrome P450 2D6 [10] = biological target: T3, Cytochrome P450 2D6; test: Drug metabolism assessed as intrinsic clearance for human recombinant CYP2D6-mediated compound formation per nmol protein treated with JWH-018 at 10 uM after 90 mins; assay type: ADME; conditions: recombinant enzyme, 1.5 h
Cytochrome P450 2C9 [11] = biological target: T4, Cytochrome P450 2C9; test: Drug metabolism assessed as intrinsic clearance for human recombinant CYP2C9-mediated compound formation per nmol protein treated with JWH-018 at 10 uM after 90 mins; assay type: ADME; conditions: recombinant enzyme, 1.5 h
Liver microsome [12] = test: Drug level in human liver microsomes treated with AM2201 at 10 uM after 20 mins by LC-MS/MS analysis; assay type: ADME
Procedure, shortened: (§2)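 Pooled human liver microsomes (75 μg) incubated with 10 μM substrate in 0.1 M KPO4 pH 7.4 with NADPH-regenerating system at 37°C. Reaction stopped with ethanol, centrifuged. Analytes quantified by positive-ESI LC-MS/MS against standards matrix-matched in reaction mixture, with confirmation by SRM-triggered enhanced product ion spectra library matching.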

Liver microsome [13] = test: Drug metabolism in human liver microsomes assessed as intrinsic clearance per mg protein treated with AM2201; assay type: ADME
Cytochrome P450 1A2 [14] = biological target: T2, Cytochrome P450 1A2; test: Drug metabolism assessed as intrinsic clearance for human recombinant CYP1A2-mediated compound formation per nmol protein treated with JWH-018 at 10 uM after 90 mins; assay type: ADME; conditions: recombinant enzyme, 1.5 h
[15] = Drug metabolism in human urine assessed as (1-(4-hydroxypentyl)-1H-indol-3-yl)(naphthalen-1-yl)methanone formation by LC-MS/MS analysis; assay type: ADME, tissue-based; procedure, shortened: as §1
Cytochrome P450 3A4 [16] = biological target: T5, Cytochrome P450 3A4 (Homo sapiens, UniProt P08684); test: Drug metabolism assessed as human recombinant CYP3A4-mediated (1-(5-hydroxypentyl)-1H-indol-3-yl)(naphthalen-1-yl)methanone formation at 10 uM after 90 mins by LC-MS/MS analysis; assay type: ADME; conditions: recombinant enzyme, 1.5 h
T5 sequence (P08684 whole entry): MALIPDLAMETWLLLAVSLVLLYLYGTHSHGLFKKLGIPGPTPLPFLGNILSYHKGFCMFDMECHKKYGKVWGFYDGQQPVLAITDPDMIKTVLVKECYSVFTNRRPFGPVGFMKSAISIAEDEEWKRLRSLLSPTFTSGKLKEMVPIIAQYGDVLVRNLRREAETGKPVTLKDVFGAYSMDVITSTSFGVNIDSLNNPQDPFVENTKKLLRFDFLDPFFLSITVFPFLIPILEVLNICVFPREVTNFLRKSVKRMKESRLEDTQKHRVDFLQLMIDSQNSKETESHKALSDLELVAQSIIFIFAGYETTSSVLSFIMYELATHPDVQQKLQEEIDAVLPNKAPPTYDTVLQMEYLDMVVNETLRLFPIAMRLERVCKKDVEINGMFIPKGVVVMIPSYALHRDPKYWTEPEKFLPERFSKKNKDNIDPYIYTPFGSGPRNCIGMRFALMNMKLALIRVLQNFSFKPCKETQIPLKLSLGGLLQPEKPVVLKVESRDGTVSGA
Procedure, shortened: (§3)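 Recombinant human CYP2E1 or CYP3A4 (2 pmol) incubated with substrate at 10 μM final, dried from ethanol. Buffer 0.1 M KPO4 pH 7.4 with NADPH-regenerating system, which starts the reaction. 90 min at 37°C, triplicate, with no-substrate, no-protein and no-NADPH controls. Stopped with ethanol, centrifuged, and metabolites quantified by LC-MS/MS.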

Liver microsome [17] = test: Drug metabolism in human liver microsomes assessed as (6-hydroxy-1-pentyl-1H-indol-3-yl)(naphthalen-1-yl)methanone formation at 10 uM after 20 mins by LC-MS/MS analysis; assay type: ADME; procedure, shortened: as §2
[18] = Drug metabolism in human urine assessed as (1-(5-hydroxypentyl)-1H-indol-3-yl)(naphthalen-1-yl)methanone formation by LC-MS/MS analysis; assay type: ADME, tissue-based; procedure, shortened: as §1
Liver microsome [19] = test: Drug metabolism in human liver microsomes assessed as (7-hydroxy-1-pentyl-1H-indol-3-yl)(naphthalen-1-yl)methanone formation at 10 uM after 20 mins by LC-MS/MS analysis; assay type: ADME; procedure, shortened: as §2
Cytochrome P450 2E1 [20] = biological target: T6, Cytochrome P450 2E1 (Homo sapiens, UniProt P05181); test: Drug metabolism assessed as human recombinant CYP2E1-mediated (1-(4-hydroxypentyl)-1H-indol-3-yl)(naphthalen-1-yl)methanone formation at 10 uM after 90 mins by LC-MS/MS analysis; assay type: ADME; conditions: recombinant enzyme, 1.5 h; procedure, shortened: as §3
T6 sequence (P05181 whole entry): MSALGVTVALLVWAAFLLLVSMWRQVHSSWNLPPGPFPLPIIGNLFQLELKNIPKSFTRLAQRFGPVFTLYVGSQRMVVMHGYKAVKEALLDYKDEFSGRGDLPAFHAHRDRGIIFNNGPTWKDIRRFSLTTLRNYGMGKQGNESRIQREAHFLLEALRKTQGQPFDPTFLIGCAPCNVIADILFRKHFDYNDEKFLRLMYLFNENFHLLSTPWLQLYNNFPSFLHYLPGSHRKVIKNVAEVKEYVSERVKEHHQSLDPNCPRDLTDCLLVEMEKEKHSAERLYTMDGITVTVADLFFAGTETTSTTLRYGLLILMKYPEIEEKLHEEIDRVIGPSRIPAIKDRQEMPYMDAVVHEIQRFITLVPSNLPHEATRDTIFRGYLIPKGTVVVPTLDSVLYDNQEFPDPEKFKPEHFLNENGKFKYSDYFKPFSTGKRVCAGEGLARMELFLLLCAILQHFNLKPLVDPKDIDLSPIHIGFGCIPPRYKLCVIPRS

Cytochrome P450 2E1 [21] = biological target: T6, Cytochrome P450 2E1; test: Drug metabolism assessed as human recombinant CYP2E1-mediated 5-(3-(1-naphthoyl)-1H-indol-1-yl)pentanoic acid formation at 10 uM after 90 mins by LC-MS/MS analysis; assay type: ADME; conditions: recombinant enzyme, 1.5 h; procedure, shortened: as §3
Cytochrome P450 3A4 [22] = biological target: T5, Cytochrome P450 3A4; test: Drug metabolism assessed as human recombinant CYP3A4-mediated (1-(4-hydroxypentyl)-1H-indol-3-yl)(naphthalen-1-yl)methanone formation at 10 uM after 90 mins by LC-MS/MS analysis; assay type: ADME; conditions: recombinant enzyme, 1.5 h; procedure, shortened: as §3
Liver microsome [23] = test: Drug metabolism in human liver microsomes assessed as (5-hydroxy-1-pentyl-1H-indol-3-yl)(naphthalen-1-yl)methanone formation at 10 uM after 20 mins by LC-MS/MS analysis; assay type: ADME; procedure, shortened: as §2
Cytochrome P450 2E1 [24] = biological target: T6, Cytochrome P450 2E1; test: Drug metabolism assessed as human recombinant CYP2E1-mediated (1-(5-hydroxypentyl)-1H-indol-3-yl)(naphthalen-1-yl)methanone formation at 10 uM after 90 mins by LC-MS/MS analysis; assay type: ADME; conditions: recombinant enzyme, 1.5 h; procedure, shortened: as §3
Cytochrome P450 3A4 [25] = biological target: T5, Cytochrome P450 3A4; test: Drug metabolism assessed as human recombinant CYP3A4-mediated 5-(3-(1-naphthoyl)-1H-indol-1-yl)pentanoic acid formation at 10 uM after 90 mins by LC-MS/MS analysis; assay type: ADME; conditions: recombinant enzyme, 1.5 h; procedure, shortened: as §3
[26] = Drug metabolism in human urine assessed as 5-(3-(1-naphthoyl)-1H-indol-1-yl)pentanoic acid formation by LC-MS/MS analysis; assay type: ADME, tissue-based; procedure, shortened: as §1
Cytochrome b5 = Cytochrome b5 (Homo sapiens, UniProt P00167); test: Drug metabolism assessed as cytochrome b5 (unknown origin)-mediated (5-hydroxy-1-pentyl-1H-indol-3-yl)(naphthalen-1-yl)methanone formation at 10 uM after 90 mins by LC-MS/MS analysis in presence of oxidoreductase; assay type: ADME; conditions: 1.5 h
Chain of Cytochrome b5 (P00167 whole entry): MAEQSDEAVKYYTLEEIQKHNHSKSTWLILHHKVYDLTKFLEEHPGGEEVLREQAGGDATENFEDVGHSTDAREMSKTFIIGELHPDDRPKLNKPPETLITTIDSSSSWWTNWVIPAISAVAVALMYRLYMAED

Liver microsome [27] = test: Drug level in human liver microsomes treated with JWH-018 at 10 uM after 20 mins by LC-MS/MS analysis; assay type: ADME; procedure, shortened: as §2

SMILES	Activity [1]	Activity [2]	CL (Cytochrome P450 2C19 [3]) [µL/min]	CL (Cytochrome P450 2C19 [4]) [µL/min]	Drug metabolism [5]	Ki (Cannabinoid receptor 1) [nM]	CL (Cytochrome P450 1A2 [6]) [µL/min]	CL (Cytochrome P450 2D6 [7]) [µL/min]	CL (Cytochrome P450 2C9 [8]) [µL/min]	CLH (Liver microsome [9]) [µL/min/mg]	CL (Cytochrome P450 2D6 [10]) [µL/min]	CL (Cytochrome P450 2C9 [11]) [µL/min]	Drug metabolism (Liver microsome [12]) [ng/mL]	CLH (Liver microsome [13]) [µL/min/g]	CL (Cytochrome P450 1A2 [14]) [µL/min]	also measured
CCCCCc1cc(O)c2c(c1)OC(C)(C)[C@@H]1CCC(C)=C[C@@H]21	inactive	Active														
O=C(c1cccc2ccccc12)c1cn(CCCCCO)c2ccccc12	inactive	Active	6.5	32	metabolite_detected	35	19	3.7	63	0.5	9.3	1035	8.53	0.483	157	
CC(O)CCCn1cc(C(=O)c2cccc3ccccc23)c2ccccc21 (centres undefined)	inactive	Active	48.7		metabolite_detected	15.4				0.574	13.4	375			306	
CCCCCn1cc(C(=O)c2cccc3ccccc23)c2ccccc21	inactive	Active				1.3										Drug metabolism [15]: metabolite_detected; Drug metabolism (Cytochrome P450 3A4 [16]): metabolite_not_detected; Drug metabolism (Liver microsome [17]): metabolite_detected; Drug metabolism [18]: metabolite_detected; Drug metabolism (Liver microsome [19]): metabolite_detected; Drug metabolism (Cytochrome P450 2E1 [20]): metabolite_not_detected; Drug metabolism (Cytochrome P450 2E1 [21]): metabolite_not_detected; Drug metabolism (Cytochrome P450 3A4 [22]): metabolite_not_detected; Drug metabolism (Liver microsome [23]): metabolite_detected; Drug metabolism (Cytochrome P450 2E1 [24]): metabolite_not_detected; Drug metabolism (Cytochrome P450 3A4 [25]): metabolite_not_detected; Drug metabolism [26]: metabolite_detected; Drug metabolism (Cytochrome b5): metabolite_detected
CCCCCn1cc(C(=O)c2cccc3ccccc23)c2cc(O)ccc21										0.52				0		Drug metabolism (Liver microsome [27]): metabolite_detected
O=C(O)CCCCn1cc(C(=O)c2cccc3ccccc23)c2ccccc21		inactive	0	28	metabolite_detected	> 10000	89	0.371	111	0	0	0	4.7	0.6	23	
